Measured values taken from ChEMBL document CHEMBL1138555, “N-acylated and N,N'-diacylated imidazolidine-2-thione derivatives and N,N'-diacylated tetrahydropyrimidine-2(1H)-thione analogues: synthesis and antiproliferative activity” (Eur J Med Chem, 2009).

Tests used:
[1] = test system: CCRF-CEM; assay: Growth inhibition of human CCRF-CEM cells after 48 hrs by sulforhodamine B assay; format: functional
Method in brief: (§1)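 NCI screen panel. Five 10-fold concentrations from 10^-4 to 10^-8 M. Exposure for the last 48 h of a 72 h incubation. Growth estimated by sulforhodamine B protein assay. GI50 is the concentration giving 50% growth inhibition. Where that level was not reached or was exceeded, the value is given as above or below the highest or lowest concentration tested.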

[2] = test system: NCI-H460; assay: Growth inhibition of human NCI-H460 cells after 48 hrs by sulforhodamine B assay; format: functional; settings: NCI-H460, 48 h; method in brief: as §1
[3] = test system: LOX IMVI; assay: Growth inhibition of human LOXIMVI cells after 48 hrs by sulforhodamine B assay; format: functional; method in brief: as §1
[4] = test system: NCI-H322M; assay: Growth inhibition of human NCI-H322M cells after 48 hrs by sulforhodamine B assay; format: functional; method in brief: as §1
[5] = test system: CAKI-1; assay: Growth inhibition of human Caki1 cells after 48 hrs by sulforhodamine B assay; format: functional; settings: CAKI-1, 48 h; method in brief: as §1
[6] = test system: BT-549; assay: Growth inhibition of human BT549 cells after 48 hrs by sulforhodamine B assay; format: functional; settings: BT-549, 48 h; method in brief: as §1
[7] = test system: HT-29; assay: Growth inhibition of human HT-29 cells after 48 hrs by sulforhodamine B assay; format: functional; settings: HT-29, 48 h; method in brief: as §1
[8] = test system: MOLT-4; assay: Growth inhibition of human MOLT4 cells after 48 hrs by sulforhodamine B assay; format: functional; settings: MOLT-4, 48 h; method in brief: as §1
[9] = Growth inhibition of human […] cells after 48 hrs by sulforhodamine B assay; format: functional; method in brief: as §1
[10] = test system: SNB-19; assay: Growth inhibition of human SNB19 cells after 48 hrs by sulforhodamine B assay; format: functional; settings: SNB-19, 48 h
Method in brief: (§2)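 NCI in vitro panel screen. Compounds tested at five 10-fold dilutions, 10^-4 to 10^-8 M. Cells in 96-well plates were exposed for the last 48 h of a 72 h incubation. Viability/growth was read by sulforhodamine B protein assay. GI50 is the concentration giving 50% growth inhibition. Values beyond the tested range are reported as greater or less than the maximum or minimum concentration.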

[11] = test system: SF-295; assay: Growth inhibition of human SF295 cells after 48 hrs by sulforhodamine B assay; format: functional; settings: SF-295, 48 h; method in brief: as §1
[12] = test system: SF-268; assay: Growth inhibition of human SF268 cells after 48 hrs by sulforhodamine B assay; format: functional; settings: SF-268, 48 h; method in brief: as §1
[13] = test system: KM12; assay: Growth inhibition of human KM12 cells after 48 hrs by sulforhodamine B assay; format: functional; settings: KM12, 48 h; method in brief: as §1
[14] = test system: MT4; assay: Antiproliferative activity against human MT4 cells assessed as reduction of growth by MTT assay; format: functional, cell-based
Method in brief: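 MT-4 lymphoblastoid T cells (ATCC) in RPMI 1640 with 10% FCS, penicillin/streptomycin, checked for mycoplasma. 1 × 10⁴ mock-infected cells per well with serial dilutions from a 100 mM DMSO stock. Incubated 4 days at 37 °C, viable cells counted by MTT. IC50 versus untreated controls by linear regression. Mean of three separate experiments.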

[15] = test system: HOP-62; assay: Growth inhibition of human HOP62 cells after 48 hrs by sulforhodamine B assay; format: functional; settings: HOP-62, 48 h; method in brief: as §1
[16] = test system: SN12C; assay: Growth inhibition of human SN12C cells after 48 hrs by sulforhodamine B assay; format: functional; method in brief: as §2
[17] = test system: K562; assay: Growth inhibition of human K562 cells after 48 hrs by sulforhodamine B assay; format: functional; settings: K562, 48 h; method in brief: as §1
[18] = test system: T47D; assay: Growth inhibition of human T47D cells after 48 hrs by sulforhodamine B assay; format: functional; method in brief: as §2
[19] = test system: U-251; assay: Growth inhibition of human U251 cells after 48 hrs by sulforhodamine B assay; format: functional; settings: U-251, 48 h; method in brief: as §2
[20] = test system: M14; assay: Growth inhibition of human M14 cells after 48 hrs by sulforhodamine B assay; format: functional; settings: M14, 48 h; method in brief: as §1
[21] = test system: SNB-75; assay: Growth inhibition of human SNB75 cells after 48 hrs by sulforhodamine B assay; format: functional; settings: SNB-75, 48 h; method in brief: as §2
[22] = test system: Malme-3M; assay: Growth inhibition of human MALME-3M cells after 48 hrs by sulforhodamine B assay; format: functional; method in brief: as §1
[23] = test system: TK-10; assay: Growth inhibition of human TK10 cells after 48 hrs by sulforhodamine B assay; format: functional; settings: TK-10, 48 h; method in brief: as §2
[24] = test system: OVCAR-8; assay: Growth inhibition of human OVCAR8 cells after 48 hrs by sulforhodamine B assay; format: functional; settings: OVCAR-8, 48 h; method in brief: as §1
[25] = test system: PC-3; assay: Growth inhibition of human PC3 cells after 48 hrs by sulforhodamine B assay; format: functional; settings: PC-3, 48 h; method in brief: as §1
[26] = test system: HOP-92; assay: Growth inhibition of human HOP92 cells after 48 hrs by sulforhodamine B assay; format: functional; settings: HOP-92, 48 h; method in brief: as §1
[27] = test system: NCI-H23; assay: Growth inhibition of human NCI-H23 cells after 48 hrs by sulforhodamine B assay; format: functional; settings: NCI-H23, 48 h; method in brief: as §1
[28] = test system: HCT-15; assay: Growth inhibition of human HCT15 cells after 48 hrs by sulforhodamine B assay; format: functional; settings: HCT-15, 48 h; method in brief: as §1
[29] = test system: SK-OV-3; assay: Growth inhibition of human SKOV3 cells after 48 hrs by sulforhodamine B assay; format: functional; settings: SK-OV-3, 48 h; method in brief: as §1
[30] = test system: UO-31; assay: Growth inhibition of human UO31 cells after 48 hrs by sulforhodamine B assay; format: functional; settings: UO-31, 48 h; method in brief: as §2
[31] = test system: OVCAR-4; assay: Growth inhibition of human OVCAR4 cells after 48 hrs by sulforhodamine B assay; format: functional; settings: OVCAR-4, 48 h; method in brief: as §1
[32] = test system: SK-MEL-28; assay: Growth inhibition of human SK-MEL-28 cells after 48 hrs by sulforhodamine B assay; format: functional; settings: SK-MEL-28, 48 h; method in brief: as §1
[33] = test system: ACHN; assay: Growth inhibition of human ACHN cells after 48 hrs by sulforhodamine B assay; format: functional; method in brief: as §1
[34] = test system: MDA-MB-435; assay: Growth inhibition of human MDA-MB-435 cells after 48 hrs by sulforhodamine B assay; format: functional; settings: MDA-MB-435, 48 h; method in brief: as §1
[35] = test system: MDA-MB-231; assay: Growth inhibition of human MDA-MB-231 cells after 48 hrs by sulforhodamine B assay; format: functional; settings: MDA-MB-231, 48 h; method in brief: as §1
[36] = test system: SK-MEL-5; assay: Growth inhibition of human SK-MEL-5 cells after 48 hrs by sulforhodamine B assay; format: functional; settings: SK-MEL-5, 48 h; method in brief: as §1
[37] = test system: 786-0; assay: Growth inhibition of human 786-0 cells after 48 hrs by sulforhodamine B assay; format: functional; settings: 786-0, 48 h; method in brief: as §1
[38] = test system: COLO 205; assay: Growth inhibition of human COLO205 cells after 48 hrs by sulforhodamine B assay; format: functional; settings: COLO 205, 48 h; method in brief: as §1
[39] = test system: OVCAR-3; assay: Growth inhibition of human OVCAR-3 cells after 48 hrs by sulforhodamine B assay; format: functional; settings: OVCAR-3, 48 h; method in brief: as §1
[40] = test system: SR; assay: Growth inhibition of human SR cells after 48 hrs by sulforhodamine B assay; format: functional; method in brief: as §2
[41] = test system: DU-145; assay: Growth inhibition of human DU145 cells after 48 hrs by sulforhodamine B assay; format: functional; settings: DU-145, 48 h; method in brief: as §1
[42] = test system: HCT-116; assay: Growth inhibition of human HCT116 cells after 48 hrs by sulforhodamine B assay; format: functional; settings: HCT-116, 48 h; method in brief: as §1
[43] = test system: EKVX; assay: Growth inhibition of human EKVX cells after 48 hrs by sulforhodamine B assay; format: functional; method in brief: as §1
[44] = test system: UACC-62; assay: Growth inhibition of human UACC62 cells after 48 hrs by sulforhodamine B assay; format: functional; settings: UACC-62, 48 h; method in brief: as §2
[45] = test system: SW-620; assay: Growth inhibition of human SW620 cells after 48 hrs by sulforhodamine B assay; format: functional; settings: SW-620, 48 h; method in brief: as §2
[46] = test system: A549; assay: Growth inhibition of human A549 cells after 48 hrs by sulforhodamine B assay; format: functional; settings: A549, 48 h; method in brief: as §1
[47] = test system: HL-60(TB); assay: Growth inhibition of human HL-60(TB) cells after 48 hrs by sulforhodamine B assay; format: functional; settings: HL-60, 48 h
Method in brief: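 NCI 60-cell-line screen protocol: cells exposed to compound at five 10-fold dilutions from 10^-4 to 10^-8 M for the last 48 h of a 72 h incubation. Sulforhodamine B protein assay estimated viability/growth. GI50 (50% growth inhibition) derived; where not reached or exceeded, reported as greater or less than the highest or lowest concentration tested.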

CCOC(=O)/C(=C/N1CCN(C(=O)c2ccco2)C1=S)C(=O)c1ccccc1
GI50 [1]: 15.6 µM
GI50 [2]: 4.9 µM
GI50 [3]: 6.5 µM
GI50 [4]: 14.2 µM
GI50 [5]: 15.9 µM
GI50 [6]: 9 µM
GI50 [7]: 19.2 µM
GI50 [8]: 19.6 µM
GI50 [9]: 12.4 µM
GI50 [10]: 35.6 µM
GI50 [11]: 16.4 µM
GI50 [12]: 7.2 µM
GI50 [13]: 10.1 µM
IC50 [14]: 4 µM
GI50 [15]: 17.3 µM
GI50 [16]: 8.1 µM
GI50 [17]: 17.7 µM
GI50 [18]: 4.1 µM
GI50 [19]: 11.5 µM
GI50 [20]: 8.9 µM
GI50 [21]: 46 µM
GI50 [22]: 13.3 µM
GI50 [23]: 12.4 µM
GI50 [24]: 11.7 µM
GI50 [25]: 19.4 µM
GI50 [26]: 23 µM
GI50 [27]: 7.7 µM
GI50 [28]: 6.3 µM
GI50 [29]: 20 µM
GI50 [30]: 10 µM
GI50 [31]: 31 µM
GI50 [32]: 22.2 µM
GI50 [33]: 8.5 µM
GI50 [34]: 14.4 µM
GI50 [35]: 10.8 µM
GI50 [36]: < 5 nM
GI50 [37]: 12.9 µM
GI50 [38]: 19.2 µM
GI50 [39]: 20.2 µM
GI50 [40]: 2400 nM
GI50 [41]: 8 µM
GI50 [42]: 8.9 µM
GI50 [43]: 9.5 µM
GI50 [44]: 7.6 µM
GI50 [45]: 7.9 µM
GI50 [46]: 11.6 µM
GI50 [47]: 14.9 µM
